From ChEMBL document CHEMBL3596097, “Stereoselective synthesis and pharmacological evaluation of [4.3.3]propellan-8-amines as analogs of adamantanamines” (Bioorg Med Chem, 2015) come the findings set out here.

The nature of assay [1]: Displacement of [3H]-(+)-MK-801 from phencyclidine binding site of NMDA receptor in pig membranes after 150 mins by scintillation counting analysis. The class given is cell membranes, Sus scrofa. An outline of the steps: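 Thawed membrane preparation (about 100 µg protein) incubated with test compound at various concentrations and 2 nM [3H]-(+)-MK-801 (22.0 Ci/mmol) in TRIS/EDTA (5 mM/1 mM, pH 7.5), 150 min, rt. Stopped by rapid filtration over presoaked filtermats, five water washes, melted solid scintillator, then counting. Nonspecific binding was taken with unlabeled (+)-MK-801. Radioligand Kd 2.26 nM.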
(In general: Displacement assays read how much labelled ligand stays bound in the presence of the test substance.)

The target of assay [2] is Sigma non-opioid intracellular receptor 1 (Cavia porcellus) (UniProt Q60492). Nature of the assay: Displacement of [3H]-(+)-pentazocine from sigma-1 receptor in guinea pig brain cortex membranes up to 10 uM after 120 mins by scintillation counting analysis. Particulars: Cerebral cortex. The assay is classed as cell membranes.
For another assay, the species on record is Rattus norvegicus. Kind of assay: Displacement of [3H]-DTG from sigma-2 receptor in rat liver membranes up to 10 uM after 120 mins by scintillation counting analysis. The class given is cell membranes. Particulars: Membrane.
The next assay has as its system Influenza A virus. Nature of the assay: Antiviral activity against Influenza virus A/FPV/Bratislava/79(H7N7) infected in human A549 cells assessed as viral replication at 5 uM after 24 hrs by plaque assay relative to control. The assay is classed as functional.
In assay [3] the target is Glutamate NMDA receptor; GRIN1/GRIN2A (Homo sapiens, UniProt Q05586+Q12879). Nature of the assay: Displacement of [3H]-(+)-MK-801 from phencyclidine binding site of NMDA receptor in human frontal cortex after 22 hrs by scintillation counting analysis. The class given is tissue-based.

Active and inactive are the calls of the source. The rule behind the calls is not given here.

Sequence of Sigma non-opioid intracellular receptor 1 (Cavia porcellus) (Q60492 whole entry): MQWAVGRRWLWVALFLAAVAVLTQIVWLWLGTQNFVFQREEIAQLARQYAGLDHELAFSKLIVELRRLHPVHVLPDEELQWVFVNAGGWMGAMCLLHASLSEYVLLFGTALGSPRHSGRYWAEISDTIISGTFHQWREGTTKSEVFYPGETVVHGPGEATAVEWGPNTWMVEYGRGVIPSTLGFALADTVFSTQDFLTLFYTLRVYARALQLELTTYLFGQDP
Sequence of Glutamate NMDA receptor; GRIN1/GRIN2A (Q12879 whole entry, other chains not shown): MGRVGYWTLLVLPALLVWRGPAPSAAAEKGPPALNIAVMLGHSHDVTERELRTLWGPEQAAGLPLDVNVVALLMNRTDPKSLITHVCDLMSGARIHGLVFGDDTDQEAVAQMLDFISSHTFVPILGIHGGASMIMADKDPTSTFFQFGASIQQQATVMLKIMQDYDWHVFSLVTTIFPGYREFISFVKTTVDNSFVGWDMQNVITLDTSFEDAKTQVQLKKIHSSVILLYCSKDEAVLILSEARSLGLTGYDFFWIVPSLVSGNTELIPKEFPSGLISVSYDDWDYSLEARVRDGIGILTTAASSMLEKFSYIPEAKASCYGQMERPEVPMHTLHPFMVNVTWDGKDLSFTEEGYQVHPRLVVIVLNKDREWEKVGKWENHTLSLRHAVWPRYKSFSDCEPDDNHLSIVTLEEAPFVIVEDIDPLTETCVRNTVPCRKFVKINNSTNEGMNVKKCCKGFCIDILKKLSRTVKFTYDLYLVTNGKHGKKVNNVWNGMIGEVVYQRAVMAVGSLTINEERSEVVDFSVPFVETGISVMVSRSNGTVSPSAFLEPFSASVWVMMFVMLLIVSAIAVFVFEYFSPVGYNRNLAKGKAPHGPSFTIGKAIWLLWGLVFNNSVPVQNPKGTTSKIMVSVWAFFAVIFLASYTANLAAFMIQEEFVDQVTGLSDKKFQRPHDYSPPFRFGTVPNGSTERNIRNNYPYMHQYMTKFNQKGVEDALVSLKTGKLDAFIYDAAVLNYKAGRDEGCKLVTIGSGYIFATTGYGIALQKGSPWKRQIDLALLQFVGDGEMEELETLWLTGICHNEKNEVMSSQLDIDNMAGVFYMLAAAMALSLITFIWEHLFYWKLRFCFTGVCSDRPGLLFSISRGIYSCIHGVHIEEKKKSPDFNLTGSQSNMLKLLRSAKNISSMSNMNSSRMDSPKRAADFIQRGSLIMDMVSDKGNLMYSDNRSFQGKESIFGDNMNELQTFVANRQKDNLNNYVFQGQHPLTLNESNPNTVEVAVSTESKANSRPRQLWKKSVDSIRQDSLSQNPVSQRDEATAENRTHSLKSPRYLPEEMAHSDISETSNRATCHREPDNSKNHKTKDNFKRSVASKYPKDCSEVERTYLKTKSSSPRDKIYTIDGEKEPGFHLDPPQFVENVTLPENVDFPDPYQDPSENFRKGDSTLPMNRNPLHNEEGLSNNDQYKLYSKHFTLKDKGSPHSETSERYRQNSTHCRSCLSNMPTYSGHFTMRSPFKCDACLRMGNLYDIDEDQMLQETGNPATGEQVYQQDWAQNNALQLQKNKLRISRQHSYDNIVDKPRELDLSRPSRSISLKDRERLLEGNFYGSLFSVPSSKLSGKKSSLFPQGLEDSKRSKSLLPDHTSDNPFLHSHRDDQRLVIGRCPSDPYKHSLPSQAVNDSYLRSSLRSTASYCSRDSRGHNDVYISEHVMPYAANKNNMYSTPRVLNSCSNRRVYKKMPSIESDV

As to `N[C@H]1C[C@@]23CCCC[C@@]2(CCC3)C1`, the Ki – broadly, the dissociation constant of the complex between target and ligand, obtained from inhibition or displacement – in assay [1] is 11 µM. The inhibition result (in assay [2]; in the assay listed under Rattus norvegicus) was “inactive” each time. For the same molecule, in the assay on Influenza A virus, the Activity came out at 116%.
`CC12CC3CC(C)(C1)CC(N)(C3)C2` [MEMANTINE] had an inhibition constant Ki in assay [1] of 9.74 µM.
For `C[C@]12N[C@H](Cc3ccccc31)c1ccccc12` [DIZOCILPINE], the Ki in assay [1] is 0.003 µM.
`NC12CC3CC(CC(C3)C1)C2` [AMANTADINE]: the figures for the Ki in assay [1] and in assay [3] were 11 µM and 10 µM, respectively. In addition, in the assay with Influenza A virus, the Activity is on record as 3.9%.
Take `NC1CC23CCCCC2(CCC3)C1` (mixture of isomers): affinity in assay [1] was put at a Ki of 10.5 µM. The Activity in the assay with Influenza A virus came to 65%.
On to `N[C@@H]1C[C@@]23CCCC[C@@]2(CCC3)C1`, for which the inhibitory constant (Ki) in assay [1] was 16 µM. The inhibition result (in assay [2]; in the assay listed under Rattus norvegicus) was “inactive” in each case. For the same molecule, the Activity in the assay on Influenza A virus amounted to 97%.
